Published values gathered from unrelated publications.
Target: Interleukin-1 receptor-associated kinase 4 (IRAK4, Homo sapiens, UniProt Q9NWZ3)
Residues used in one study (Q9NWZ3 1-460): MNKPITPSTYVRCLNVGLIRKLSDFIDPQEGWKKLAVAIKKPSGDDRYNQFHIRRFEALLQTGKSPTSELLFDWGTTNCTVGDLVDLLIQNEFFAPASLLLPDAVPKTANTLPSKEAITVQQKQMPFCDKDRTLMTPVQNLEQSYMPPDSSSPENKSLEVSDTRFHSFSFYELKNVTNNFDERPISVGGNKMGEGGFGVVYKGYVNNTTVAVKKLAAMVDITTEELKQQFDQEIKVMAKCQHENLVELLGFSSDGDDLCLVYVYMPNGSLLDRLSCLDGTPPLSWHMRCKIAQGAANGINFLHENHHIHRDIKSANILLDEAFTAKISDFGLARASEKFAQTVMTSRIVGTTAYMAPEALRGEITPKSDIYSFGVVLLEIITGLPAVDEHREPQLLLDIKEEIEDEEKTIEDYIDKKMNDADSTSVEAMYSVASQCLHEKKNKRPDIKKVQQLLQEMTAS

| SMILES | effect on | action | method | concentration | endpoint | result |
| --- | --- | --- | --- | --- | --- | --- |
| COc1ncccc1-c1cnn2ccc(N3CCN(C(=O)OC(C)C)CC3)nc12 | binding | – | competition with immobilised ligand | 1 µM | remaining binding | 100% |
| O=c1[nH]c2ccccc2n1C1CCN(Cc2ccc(-c3[nH]c4cc5ncnc5cc4nc3-c3ccccc3)cc2)CC1 | cell-free assay | – | – | 0.5 µM | remaining signal | 201% |
| N#CC1(c2ccccn2)CCN(Cc2cc(C(=O)O)c(=O)n3ccccc23)CC1 | cell-free assay | – | competition with immobilised ligand | 1 µM | remaining binding | 83% |
| COc1cc(Nc2ncc(F)c(Nc3ccc4c(n3)NC(=O)C(C)(C)O4)n2)cc(OC)c1OC | binding | – | – | 10 µM | inhibition | 96% |
| Cc1nn(C)cc1-c1nc2c(N3CCN(Cc4ccc(Cl)cc4)CC3)c(Cl)cnc2[nH]1 | binding | – | competition with immobilised ligand | 1 µM | remaining binding | 74% |
| Cn1cncc1[C@@](O)(COc1ccc(C#N)cc1-c1ccc(OC(F)(F)F)cc1)c1ccc(C#N)cc1 | cell-free assay | – | competition with immobilised ligand | 1 µM | remaining binding | 80% |
| C#Cc1n[nH]c2c(-c3cn([C@@H](C)c4ccccn4)c(=O)[nH]c3=O)cc(F)cc12 | enzyme activity | inhibitor | – | 0.1 µM | inhibition | 14.7% |
| Cn1cc(-c2cccc(N3CCc4c(sc5c4CC(C)(C)C5)C3=O)c2CO)cc(Nc2ccncn2)c1=O | enzyme activity | inhibitor | – | 1 µM | inhibition | 6% |
| C#Cc1n[nH]c2c(-c3cn([C@@H](C)c4ccccc4)c(=O)[nH]c3=O)cc(F)cc12 | enzyme activity | inhibitor | – | 0.1 µM | inhibition | 11.7% |
| CC(C)(C)c1cc(C=C(C#N)C#N)cc(Br)c1O | enzyme activity | inhibitor | – | 0.5 µM | remaining activity | 182% |
| Cn1cc(-c2cc(F)cc(N3CCn4c(cc5c4CCCC5)C3=O)c2CO)cc(Nc2ccc(N3CCN(C4COC4)CC3)cn2)c1=O | enzyme activity | inhibitor | – | 0.1 µM | inhibition | 8% |
| Nc1ncc(-c2nc(N3CCOCC3)nc(N3CCOCC3)n2)c(C(F)F)n1 | binding | – | competition with immobilised ligand | 10 µM | remaining binding | 72% |
